Results collected from several papers.
Each line is one published result; the experiments were not run side by side.
Target: Ephrin type-B receptor 4 (EPHB4, Homo sapiens, UniProt P54760)

SMILES	observed	action	method	tested at	endpoint	result
COc1cc(Cl)c(C(=O)N[C@@H](CN[C@H]2CC[C@@H](N)CC2)Cc2ccc(C#N)cc2)cc1-c1ccc(CN[C@H](C)c2ccc(C)cc2)o1	enzyme activity	inhibitor	–	1 µM	remaining activity	91%
Cc1cc(NC(=O)c2cccc(S(F)(F)(F)(F)F)c2)cc(-n2ccn3nc(-c4cccnc4)cc23)c1	cell-free assay	–	competition with immobilised ligand	1 µM	remaining binding	100%
O=C(Nc1cnn(-c2csc(C(=O)NC3COC3)c2)c1)Nc1c(F)cccc1Cl	enzyme activity	inhibitor	–	5 µM	remaining activity	98.1%
Cc1cc(NC(=O)c2cccc3cc(-c4cccc5[nH]nc(N)c45)ccc23)ccc1F	enzyme activity	inhibitor	–	0.1 µM	activity vs control	109%
CSc1nc(C)c(-c2ccnc(Nc3ccc(N4CCOCC4)cc3)c2)[nH]1	cell-free assay	inhibitor	–	10 µM	inhibition	18.2%
Cc1ccc(C(=O)NCc2ccsc2)cc1C#Cc1cn(C(C)C)c2ncnc(N)c12	enzyme activity	inhibitor	–	1 µM	activity vs control	28%
Cn1c(=O)n(-c2ccc(C(C)(C)C#N)cc2)c2c3cc(-c4cnc5ccccc5c4)ccc3ncc21	enzyme activity	inhibitor	–	10 µM	remaining activity	99%
CCCCNc1ncc2c(-c3ccc(F)cc3)nn(C[C@H]3CC[C@H](N)CC3)c2n1	target engagement in cells	inhibitor	chemoproteomics	20 mM	inhibition	97.5%
Nc1ncnc2occ(-c3ccc(NC(=O)Nc4cc(C(F)(F)F)ccc4F)cc3)c12	cell-free assay	–	–	20 µM	remaining signal	0%
CNCc1ccc(-c2cc(-c3nc(-c4ccc(S(=O)(=O)C(C)C)cc4)cnc3N)on2)cc1	enzyme activity	inhibitor	–	2 µM	inhibition	10%
C[S+]([O-])c1ccc(-c2nc(-c3ccncc3)c(-c3ccc(F)cc3)[nH]2)cc1 (centres unmarked)	cell-free assay	–	–	0.5 µM	remaining signal	91.1%
COc1cc(Nc2cnc(C#N)c(O[C@H](C)CN(C)C)n2)ncc1-c1cnn(C)c1	enzyme activity	inhibitor	radiometric	1 µM	remaining activity	96%
c1ccc(N2CCN(Cc3nc4ccccc4[nH]3)CC2)nc1	cell-free assay	–	competition with immobilised ligand	1 µM	remaining binding	100%
C=CC(=O)Nc1cc(Nc2nccc(Nc3cc(Cl)c(F)cc3C(C)(C)O)n2)c(OC)cc1N1CC[C@@H](N(C)C)C1	enzyme activity	inhibitor	–	1 µM	inhibition	7%
CN(C)CC#Cc1ccc(OCCCc2sc(N3CCc4cccc(C(=O)Nc5nc6ccccc6s5)c4C3)nc2C(=O)O)c(F)c1	cell-free assay	–	competition with immobilised ligand	1 µM	remaining binding	100%
COc1cc2c(Nc3ccc(Br)cc3F)ncnc2cc1OCC1CCN(C)CC1	cell-free assay	–	–	0.5 µM	remaining signal	13%
COc1cccc2c(NCc3ccccc3)nc(-n3c(N)nc4ccccc43)nc12	target engagement in cells	inhibitor	chemoproteomics	20 mM	inhibition	-8.8%
COc1cc2ncnc(Nc3ccc(Oc4ccccc4)c(C)c3C)c2cc1OC	enzyme activity	inhibitor	–	1 µM	inhibition	3%
O=C1NC(=O)c2cc(Nc3ccc(F)cc3)c(Nc3ccc(F)cc3)cc21	cell-free assay	–	–	0.5 µM	remaining signal	108%
Cc1c[nH]c2nccc(Oc3c(F)cc(Nc4cc(Cl)nc(N)n4)cc3F)c12	cell-free assay	–	competition with immobilised ligand	0.1 µM	remaining binding	100%
CCN(CC)c1ccc(C2=NNC(=O)CC2C)cc1[N+](=O)[O-] (centres unmarked)	enzyme activity	inhibitor	–	10 µM	remaining activity	100%
Cc1nc(Cc2cccc(C(F)(F)F)c2)sc1-c1ccc(C(N)=O)nc1	cell-free assay	–	competition with immobilised ligand	1 µM	remaining binding	100%
CCOc1cc(-c2nncn2C)ccc1Nc1ncc2cc(C)nc(NCC(C)(C)C)c2n1	enzyme activity	inhibitor	FRET	1 µM	inhibition	< 15%
C[C@@H](c1cccc(C#N)c1)n1cc(Cl)cc(C(N)=O)c1=N	cell-free assay	–	competition with immobilised ligand	1 µM	remaining binding	96%
Oc1ccc(-c2nc(-c3ccncc3)c(-c3ccc(F)cc3)[nH]2)cc1	cell-free assay	–	–	0.5 µM	remaining signal	89%
CC1=C(C#N)[C@@H](c2ccc3[nH]nc(C)c3c2)C(C#N)=C(c2ccc(Cl)cc2)N1	cell-free assay	–	competition with immobilised ligand	1 µM	remaining binding	100%
CC(C)(C)c1nc2c(s1)c1nc(N)ncc1c1ccc(NS(=O)(=O)c3c(F)cccc3F)c(F)c12	enzyme activity	inhibitor	radiometric	1 µM	remaining activity	93%
O=C(N[C@H]1CCCCC/C=C\C2C[C@@]2(C(=O)O)NC(=O)[C@@H]2C[C@@H](Oc3ccncc3)CN2C1=O)OC1CCCC1 (some centres unmarked)	cell-free assay	–	competition with immobilised ligand	1 µM	remaining binding	100%
Cc1[nH]c(/C=C2\C(=O)Nc3ccc(F)cc32)c(C)c1C(=O)N[C@H]1CCN(C(=O)N(C)C)C1	enzyme activity	inhibitor	–	0.1 µM	remaining activity	111%
